# Measured values as given in ChEMBL document CHEMBL1136530, “Synthesis, stereochemical assignment and biological activity of a novel series of C-4" modified aza-macrolides” (2003).
# Columns and labels:
# Type in all cases: functional
# Mus musculus = experiment: In vivo effective dose against Pasteurella multocida infection in mouse
# Outline: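 Mice infected with P. multocida serotype 5A. Subcutaneous dosing 0.5 h post-infection at 5 to 80 mg/kg. ED50 calculated from the number of mice surviving four days after infection.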
# Escherichia coli = experiment: Minimum inhibitory concentration against Escherichia coli
# Pasteurella multocida = experiment: Minimum inhibitory concentration against Pasteurella multocida
# Outline: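 P. multocida strain 59A0067 (turkey origin), grown overnight on BHI plates; colonies in saline at OD625 0.09 (0.5 McFarland), diluted 1:100 in BHI broth. Two-fold serial dilutions in BHI microdilution, about 5×10⁵ cfu/mL final, 37 °C for 18 h. MIC is the lowest concentration with A600 ≤ 0.025.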
compound,measurement,setting,value
CC[C@H]1OC(=O)[C@H](C)[C@@H](O[C@H]2C[C@@](C)(OC)[C@@](O)(c3cc4ccccc4n3C)[C@H](C)O2)[C@H](C)[C@@H](O[C@@H]2O[C@H](C)C[C@H](N(C)C)[C@H]2O)[C@](C)(O)C[C@@H](C)CN(C)[C@H](C)[C@@H](O)[C@]1(C)O,ED50,Mus musculus,> 40 mg/kg
same,MIC,Escherichia coli,6.25 µg/mL
same,MIC,Pasteurella multocida,0.39 µg/mL
